As a reminder, the EC50 is the concentration at which the effect is half-maximal. Read a high EC50 as weaker potency.

The structures appear in SMILES notation. Bounds are passed on as bounds.

The text below walks through data of ChEMBL document CHEMBL1135783, “Selective agonists at group II metabotropic glutamate receptors: synthesis, stereochemistry, and molecular pharmacology of (S)- and (R)-2-amino-4-(4-hydroxy[1,2,5]thiadiazol-3-yl)butyric acid” (J Med Chem, 2002).

Test [1] addresses Metabotropic glutamate receptor 5 (Rattus norvegicus, UniProt P31424). Kind of test: Compound was evaluated for the inhibitory activity against cloned Metabotropic glutamate receptor 5. Put shortly: (§1)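 CHO cell lines stably expressing mGluR1α, mGluR2, mGluR4a or mGluR5a, grown at 37 °C in 5% CO2 in DMEM with reduced (S)-glutamine ([…]) and 10% dialyzed fetal calf serum. Cells were seeded 2 days before assay: 1.8 × 10^6 cells/well for inositol phosphate (PI hydrolysis) or 1.0 × 10^6 for cAMP formation. Antagonist activity was tested at 1 mM unless stated otherwise.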

In test [2] the target is Metabotropic glutamate receptor 1 (Rattus norvegicus, UniProt P23385). The test can be described thus: Compound was evaluated for the inhibitory activity against cloned Metabotropic glutamate receptor 1. Put shortly: as §1
The target in test [3] is Metabotropic glutamate receptor 4 (Rattus norvegicus, UniProt P31423). The test can be described thus: Compound was evaluated for the inhibitory activity against cloned Metabotropic glutamate receptor 4. The essentials:
as §1

In test [4] the target is Metabotropic glutamate receptor 2 (Rattus norvegicus, UniProt P31421). The test can be described thus: Compound was evaluated for the inhibitory activity against cloned Metabotropic glutamate receptor 2. Put shortly: as §1
Metabotropic glutamate receptor 2, sequence (P31421 whole entry): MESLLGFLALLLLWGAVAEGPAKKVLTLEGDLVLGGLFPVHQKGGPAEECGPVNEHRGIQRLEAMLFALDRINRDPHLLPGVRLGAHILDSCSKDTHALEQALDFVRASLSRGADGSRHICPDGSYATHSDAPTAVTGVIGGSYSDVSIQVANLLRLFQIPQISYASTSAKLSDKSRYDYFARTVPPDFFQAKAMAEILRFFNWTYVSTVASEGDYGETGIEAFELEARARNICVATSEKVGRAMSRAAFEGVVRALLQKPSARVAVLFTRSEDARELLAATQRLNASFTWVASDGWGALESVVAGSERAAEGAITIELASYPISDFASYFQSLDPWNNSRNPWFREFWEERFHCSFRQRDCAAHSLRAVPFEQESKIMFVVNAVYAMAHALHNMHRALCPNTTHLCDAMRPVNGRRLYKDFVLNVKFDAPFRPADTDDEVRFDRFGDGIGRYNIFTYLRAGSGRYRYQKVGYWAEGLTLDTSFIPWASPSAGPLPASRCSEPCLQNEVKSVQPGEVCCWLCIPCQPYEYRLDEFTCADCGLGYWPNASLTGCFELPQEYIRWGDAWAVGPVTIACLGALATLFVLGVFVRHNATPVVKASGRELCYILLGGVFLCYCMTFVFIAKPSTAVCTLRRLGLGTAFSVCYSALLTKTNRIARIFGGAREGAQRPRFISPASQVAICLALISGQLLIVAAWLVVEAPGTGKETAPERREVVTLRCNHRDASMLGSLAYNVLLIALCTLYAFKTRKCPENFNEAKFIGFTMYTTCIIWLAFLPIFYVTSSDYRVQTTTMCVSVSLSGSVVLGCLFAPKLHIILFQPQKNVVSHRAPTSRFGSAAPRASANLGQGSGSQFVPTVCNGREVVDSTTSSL

Metabotropic glutamate receptor 4, sequence (P31423 whole entry): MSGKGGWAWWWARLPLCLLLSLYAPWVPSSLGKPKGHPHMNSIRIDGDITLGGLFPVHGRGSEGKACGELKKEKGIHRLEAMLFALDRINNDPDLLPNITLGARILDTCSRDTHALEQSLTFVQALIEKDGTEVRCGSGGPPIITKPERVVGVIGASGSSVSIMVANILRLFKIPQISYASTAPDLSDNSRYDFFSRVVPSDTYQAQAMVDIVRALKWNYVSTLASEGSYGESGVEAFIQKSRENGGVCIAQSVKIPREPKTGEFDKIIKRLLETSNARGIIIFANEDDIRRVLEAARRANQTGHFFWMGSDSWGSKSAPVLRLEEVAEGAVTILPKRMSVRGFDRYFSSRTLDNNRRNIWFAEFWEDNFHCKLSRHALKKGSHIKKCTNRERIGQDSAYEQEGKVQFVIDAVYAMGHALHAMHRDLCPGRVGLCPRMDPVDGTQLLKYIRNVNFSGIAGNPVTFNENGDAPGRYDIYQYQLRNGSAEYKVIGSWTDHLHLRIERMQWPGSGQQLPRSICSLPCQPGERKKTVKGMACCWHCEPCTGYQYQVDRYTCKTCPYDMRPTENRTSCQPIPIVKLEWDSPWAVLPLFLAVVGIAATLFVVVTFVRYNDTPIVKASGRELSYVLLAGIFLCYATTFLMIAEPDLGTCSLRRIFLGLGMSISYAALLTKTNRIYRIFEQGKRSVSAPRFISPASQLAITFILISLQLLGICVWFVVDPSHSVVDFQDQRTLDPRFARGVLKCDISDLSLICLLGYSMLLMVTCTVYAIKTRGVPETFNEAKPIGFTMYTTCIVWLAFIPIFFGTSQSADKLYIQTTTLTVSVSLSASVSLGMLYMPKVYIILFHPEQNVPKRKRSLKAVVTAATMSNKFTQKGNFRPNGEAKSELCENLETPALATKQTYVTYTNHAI
Metabotropic glutamate receptor 5, sequence (P31424 whole entry): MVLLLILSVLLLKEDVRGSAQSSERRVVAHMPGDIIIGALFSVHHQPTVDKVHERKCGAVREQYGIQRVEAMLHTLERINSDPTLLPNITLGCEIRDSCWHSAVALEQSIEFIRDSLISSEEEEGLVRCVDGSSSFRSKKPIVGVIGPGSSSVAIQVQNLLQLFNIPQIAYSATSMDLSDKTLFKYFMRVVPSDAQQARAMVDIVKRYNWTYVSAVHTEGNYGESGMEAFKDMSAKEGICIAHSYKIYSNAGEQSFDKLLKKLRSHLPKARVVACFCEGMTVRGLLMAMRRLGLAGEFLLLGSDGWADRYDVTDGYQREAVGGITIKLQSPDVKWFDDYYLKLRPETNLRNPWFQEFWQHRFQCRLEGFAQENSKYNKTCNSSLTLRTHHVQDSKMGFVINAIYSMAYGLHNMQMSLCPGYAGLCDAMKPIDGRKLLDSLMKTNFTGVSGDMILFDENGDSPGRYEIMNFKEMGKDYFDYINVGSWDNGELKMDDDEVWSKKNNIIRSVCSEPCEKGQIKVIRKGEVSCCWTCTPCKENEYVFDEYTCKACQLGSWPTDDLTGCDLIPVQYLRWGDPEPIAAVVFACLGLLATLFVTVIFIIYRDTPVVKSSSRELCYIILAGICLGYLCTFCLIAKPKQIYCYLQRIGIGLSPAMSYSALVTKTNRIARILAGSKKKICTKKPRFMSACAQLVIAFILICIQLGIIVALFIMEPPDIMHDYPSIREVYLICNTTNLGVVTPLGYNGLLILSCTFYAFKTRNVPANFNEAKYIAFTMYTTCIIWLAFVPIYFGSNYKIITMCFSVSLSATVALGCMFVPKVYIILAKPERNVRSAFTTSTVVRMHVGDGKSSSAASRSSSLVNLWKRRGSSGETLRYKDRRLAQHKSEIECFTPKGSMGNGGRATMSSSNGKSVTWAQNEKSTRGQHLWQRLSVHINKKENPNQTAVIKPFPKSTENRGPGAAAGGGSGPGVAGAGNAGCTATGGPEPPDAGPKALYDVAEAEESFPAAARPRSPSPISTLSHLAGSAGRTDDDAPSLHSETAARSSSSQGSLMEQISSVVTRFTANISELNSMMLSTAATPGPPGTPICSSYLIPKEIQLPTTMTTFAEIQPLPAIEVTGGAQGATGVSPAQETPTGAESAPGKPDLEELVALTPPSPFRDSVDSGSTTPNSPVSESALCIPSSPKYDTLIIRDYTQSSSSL
Metabotropic glutamate receptor 1, sequence (P23385 whole entry): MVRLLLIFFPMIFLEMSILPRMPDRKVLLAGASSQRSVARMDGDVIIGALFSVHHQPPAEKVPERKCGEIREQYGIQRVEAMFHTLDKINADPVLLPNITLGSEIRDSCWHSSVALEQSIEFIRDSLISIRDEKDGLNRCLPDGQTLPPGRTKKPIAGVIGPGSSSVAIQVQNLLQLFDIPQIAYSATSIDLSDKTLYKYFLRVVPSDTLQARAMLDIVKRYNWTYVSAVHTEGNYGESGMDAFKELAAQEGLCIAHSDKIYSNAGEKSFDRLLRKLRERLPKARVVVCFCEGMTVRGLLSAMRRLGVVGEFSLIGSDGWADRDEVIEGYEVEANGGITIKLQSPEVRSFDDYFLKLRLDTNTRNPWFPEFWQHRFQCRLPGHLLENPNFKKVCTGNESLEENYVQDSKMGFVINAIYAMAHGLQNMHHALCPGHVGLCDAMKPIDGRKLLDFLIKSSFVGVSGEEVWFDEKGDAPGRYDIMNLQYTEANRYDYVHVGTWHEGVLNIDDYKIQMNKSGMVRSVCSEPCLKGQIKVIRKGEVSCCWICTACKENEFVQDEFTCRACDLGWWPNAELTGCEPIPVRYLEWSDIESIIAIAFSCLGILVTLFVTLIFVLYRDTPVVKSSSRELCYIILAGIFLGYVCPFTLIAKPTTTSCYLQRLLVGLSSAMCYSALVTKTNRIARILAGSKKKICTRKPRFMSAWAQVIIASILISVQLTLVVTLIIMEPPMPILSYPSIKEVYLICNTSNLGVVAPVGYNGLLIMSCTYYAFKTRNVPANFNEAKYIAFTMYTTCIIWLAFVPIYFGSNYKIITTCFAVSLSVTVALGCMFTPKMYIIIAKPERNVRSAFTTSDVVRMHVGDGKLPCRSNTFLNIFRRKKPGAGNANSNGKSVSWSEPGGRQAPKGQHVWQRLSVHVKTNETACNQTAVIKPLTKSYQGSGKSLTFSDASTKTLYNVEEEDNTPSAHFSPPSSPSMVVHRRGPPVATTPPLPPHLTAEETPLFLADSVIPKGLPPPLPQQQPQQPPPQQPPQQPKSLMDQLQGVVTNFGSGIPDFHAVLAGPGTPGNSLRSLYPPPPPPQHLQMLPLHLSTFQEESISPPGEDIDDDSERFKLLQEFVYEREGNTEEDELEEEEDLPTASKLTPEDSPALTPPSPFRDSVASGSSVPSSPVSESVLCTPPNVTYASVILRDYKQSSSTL

Take `N[C@@H](CCc1nsnc1O)C(=O)O`: the 50% effective concentration (EC50) in test [1] was 190 µM; in test [2], above 1000 µM; in test [3] it was above 1000 µM.

As for `N[C@@H](Cc1cc(=O)[nH]o1)C(=O)O`, the EC50 in test [4] is above 1000 µM; in test [1] it was 490 µM; in test [2], 250 µM; in test [3] it was above 1000 µM.

For the molecule `N[C@H](Cc1cc(=O)[nH]o1)C(=O)O`, the concentration for a half-maximal effect (EC50) in test [4], in test [1], in test [2] and in test [3] was above 1000 µM throughout.

With `N[C@@H](CCC(=O)O)C(=O)O` [GLUTAMIC ACID], in test [3], the concentration giving a half-maximal response (EC50) worked out at 12 µM.

With `N[C@H](CCc1nsnc1O)C(=O)O`, the half-maximal effective concentration (EC50) in test [1], in test [2] and in test [3] was above 1000 µM each time.

As to `N[C@@H](CCCC(=O)O)C(=O)O` [(S)-2-AMINOADIPIC ACID], the half-maximal effective concentration (EC50) in test [1] is above 1000 µM.
